Key:
[1] = biological target: T1, 5-hydroxytryptamine receptor 1A (Homo sapiens, UniProt P08908); test: Displacement of [3H]-8-OH-DPAT from recombinant human 5HT1A receptor expressed in CHO cell membranes measured after 60 mins by microbeta scintillation counting analysis
T1 sequence (P08908 whole entry): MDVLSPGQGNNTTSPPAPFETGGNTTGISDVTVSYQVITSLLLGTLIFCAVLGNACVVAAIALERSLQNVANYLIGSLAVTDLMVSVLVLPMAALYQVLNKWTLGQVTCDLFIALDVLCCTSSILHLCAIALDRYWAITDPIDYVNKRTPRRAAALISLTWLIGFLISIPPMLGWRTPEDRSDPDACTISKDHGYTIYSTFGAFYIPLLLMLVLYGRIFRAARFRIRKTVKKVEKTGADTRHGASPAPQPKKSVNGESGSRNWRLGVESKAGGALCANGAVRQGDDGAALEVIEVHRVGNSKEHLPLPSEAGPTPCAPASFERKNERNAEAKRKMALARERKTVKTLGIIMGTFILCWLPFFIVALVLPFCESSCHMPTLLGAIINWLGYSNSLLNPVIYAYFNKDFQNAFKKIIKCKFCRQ

[2] = biological target: Sodium-dependent serotonin transporter (Rattus norvegicus, UniProt P31652); test: Displacement of [3H]-citalopram from SERT in rat cortex tissue measured after 60 mins by microbeta scintillation counting analysis
Sequence of Sodium-dependent serotonin transporter (P31652 whole entry): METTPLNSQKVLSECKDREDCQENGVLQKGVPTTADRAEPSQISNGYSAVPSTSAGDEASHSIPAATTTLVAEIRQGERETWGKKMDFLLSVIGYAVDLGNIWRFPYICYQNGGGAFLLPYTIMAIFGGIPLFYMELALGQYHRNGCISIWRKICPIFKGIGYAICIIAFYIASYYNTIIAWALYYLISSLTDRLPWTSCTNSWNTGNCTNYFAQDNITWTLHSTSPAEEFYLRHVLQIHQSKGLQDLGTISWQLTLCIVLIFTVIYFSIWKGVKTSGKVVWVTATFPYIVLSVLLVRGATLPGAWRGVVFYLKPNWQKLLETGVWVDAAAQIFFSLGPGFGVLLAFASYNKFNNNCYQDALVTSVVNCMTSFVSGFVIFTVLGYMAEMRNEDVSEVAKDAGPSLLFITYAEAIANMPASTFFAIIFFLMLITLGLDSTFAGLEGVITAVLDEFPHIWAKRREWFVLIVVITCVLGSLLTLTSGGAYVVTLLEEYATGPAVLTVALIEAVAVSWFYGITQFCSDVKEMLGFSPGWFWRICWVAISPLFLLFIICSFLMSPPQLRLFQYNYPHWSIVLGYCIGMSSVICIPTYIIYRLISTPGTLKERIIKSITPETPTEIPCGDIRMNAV
Summary of the method: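 Rat cortex tissue suspension with 1.0 nM [3H]-citalopram in 50 mM Tris pH 7.7, 150 mM NaCl, 5 mM KCl. Incubated 60 min at 24 °C, in duplicate. GF/B filtration, scintillation counting. One-site fit, Ki via Cheng–Prusoff with in-house Kd.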

Mus musculus [3] = test: Induction of hypothermia in CD-1 mouse assessed as change in body temperature at 5 mg/kg, ip measured after 90 mins by thermometric method; assay type: functional, organism-based
Summary of the method: (§1)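 Male CD-1 mice (23–40 g), 6–8 per dose, given compound ip in 10% aqueous DMSO (10 mL/kg). Rectal temperature was read by thermometer 30, 60, 90 and 120 min after dosing. Results are expressed as change from basal temperature at experiment start. Analysis by Dunnett's test.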

[4] = Half life in human liver microsomes at 1 uM by LC-MS analysis; assay type: ADME, Microsome
Summary of the method: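 Compound at 1 μM incubated at 37 °C with 1 mg/mL pooled human liver microsomes and 100 μM NADPH in 0.1 M potassium phosphate pH 7.4, after 5-min preincubation. Samples taken at 0, 5, 10, 15, 30 min and quenched in ice-cold acetonitrile with buspirone internal standard. No-NADPH controls were run. Parent measured by LC-ESI(+)-MS of [M+H+]; half-life reported.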

[5] = biological target: 5-hydroxytryptamine receptor 6 (Homo sapiens, UniProt P50406); test: Displacement of [3H]-LSD from recombinant human 5HT6 receptor expressed in HEK293 cells measured after 1 hr by microbeta scintillation counting analysis; assay type: cell-based
Sequence of 5-hydroxytryptamine receptor 6 (P50406 whole entry): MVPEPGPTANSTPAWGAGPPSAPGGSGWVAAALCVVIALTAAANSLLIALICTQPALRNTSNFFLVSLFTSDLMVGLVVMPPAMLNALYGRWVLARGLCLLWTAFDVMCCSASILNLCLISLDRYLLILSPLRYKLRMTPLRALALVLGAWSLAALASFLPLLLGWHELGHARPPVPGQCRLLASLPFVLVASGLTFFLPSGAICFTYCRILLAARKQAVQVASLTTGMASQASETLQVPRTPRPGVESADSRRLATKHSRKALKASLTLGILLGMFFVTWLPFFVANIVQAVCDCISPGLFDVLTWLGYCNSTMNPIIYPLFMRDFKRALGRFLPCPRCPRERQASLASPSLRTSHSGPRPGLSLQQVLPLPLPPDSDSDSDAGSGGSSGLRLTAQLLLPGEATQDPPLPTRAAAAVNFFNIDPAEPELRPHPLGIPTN

[6] = biological target: 5-hydroxytryptamine receptor 2A (Homo sapiens, UniProt P28223); test: Displacement of [3H]-ketanserin from recombinant human 5HT2A receptor expressed in HEK293 cells measured after 1.5 hrs by microbeta scintillation counting analysis; assay type: cell-based
Sequence of 5-hydroxytryptamine receptor 2A (P28223 whole entry): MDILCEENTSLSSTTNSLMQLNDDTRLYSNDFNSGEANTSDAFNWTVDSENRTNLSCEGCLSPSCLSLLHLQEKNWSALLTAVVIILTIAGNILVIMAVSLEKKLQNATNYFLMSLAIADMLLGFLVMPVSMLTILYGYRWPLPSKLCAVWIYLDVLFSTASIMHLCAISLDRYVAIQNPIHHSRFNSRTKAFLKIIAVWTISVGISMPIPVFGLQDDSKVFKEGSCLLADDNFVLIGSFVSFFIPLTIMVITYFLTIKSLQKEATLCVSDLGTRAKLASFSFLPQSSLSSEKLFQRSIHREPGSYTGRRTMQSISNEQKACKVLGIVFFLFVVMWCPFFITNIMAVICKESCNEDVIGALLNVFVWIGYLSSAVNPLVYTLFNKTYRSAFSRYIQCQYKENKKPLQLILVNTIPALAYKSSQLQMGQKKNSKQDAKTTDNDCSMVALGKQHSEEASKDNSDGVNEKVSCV

[7] = biological target: 5-hydroxytryptamine receptor 7 (Homo sapiens, UniProt P34969); test: Displacement of [3H]-5-CT from recombinant human 5HT7 receptor expressed in HEK293 cells measured after 1 hr by microbeta scintillation counting analysis; assay type: cell-based
Sequence of 5-hydroxytryptamine receptor 7 (P34969 whole entry): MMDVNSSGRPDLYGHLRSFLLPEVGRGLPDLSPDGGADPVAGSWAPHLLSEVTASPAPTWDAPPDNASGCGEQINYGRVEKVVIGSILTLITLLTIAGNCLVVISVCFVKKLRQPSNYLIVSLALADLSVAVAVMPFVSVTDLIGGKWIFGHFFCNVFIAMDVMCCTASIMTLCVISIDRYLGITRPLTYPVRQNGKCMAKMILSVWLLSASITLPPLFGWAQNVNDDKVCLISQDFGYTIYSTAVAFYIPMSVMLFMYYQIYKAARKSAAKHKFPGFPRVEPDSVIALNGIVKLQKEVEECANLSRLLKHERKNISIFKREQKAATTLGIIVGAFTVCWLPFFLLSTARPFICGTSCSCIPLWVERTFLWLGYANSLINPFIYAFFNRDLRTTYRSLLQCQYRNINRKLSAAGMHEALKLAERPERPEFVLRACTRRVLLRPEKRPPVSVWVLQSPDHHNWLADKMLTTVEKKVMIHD

Mus musculus [8] = test: Induction of hypothermia in CD-1 mouse assessed as change in body temperature at 5 mg/kg, ip measured after 30 mins by thermometric method; assay type: functional, organism-based; summary of the method: as §1
Mus musculus [9] = test: Induction of hypothermia in CD-1 mouse assessed as change in body temperature at 20 mg/kg, ip measured after 30 mins in presence of WAY100635 by thermometric method; assay type: functional, organism-based
Mus musculus [10] = test: Induction of hypothermia in CD-1 mouse assessed as change in body temperature at 20 mg/kg, ip measured after 30 mins by thermometric method; assay type: functional, organism-based; summary of the method: as §1
Mus musculus [11] = test: Induction of hypothermia in CD-1 mouse assessed as change in body temperature at 20 mg/kg, ip measured after 90 mins by thermometric method; assay type: functional, organism-based; summary of the method: as §1
Mus musculus [12] = test: Induction of hypothermia in CD-1 mouse assessed as change in body temperature at 5 mg/kg, ip measured after 120 mins by thermometric method; assay type: functional, organism-based; summary of the method: as §1
Mus musculus [13] = test: Induction of hypothermia in CD-1 mouse assessed as change in body temperature at 20 mg/kg, ip measured after 60 mins in presence of WAY100635 by thermometric method; assay type: functional, organism-based
Mus musculus [14] = test: Induction of hypothermia in CD-1 mouse assessed as change in body temperature at 5 mg/kg, ip measured after 60 mins by thermometric method; assay type: functional, organism-based; summary of the method: as §1
Mus musculus [15] = test: Induction of hypothermia in CD-1 mouse assessed as change in body temperature at 20 mg/kg, ip measured after 60 mins by thermometric method; assay type: functional, organism-based; summary of the method: as §1
D(2) dopamine receptor = D(2) dopamine receptor (Homo sapiens, UniProt P14416); test: Displacement of [3H]-raclopride from recombinant human D2 receptor expressed in HEK293 cells measured after 1 hr by microbeta scintillation counting analysis; assay type: cell-based
Sequence of D(2) dopamine receptor (P14416 whole entry): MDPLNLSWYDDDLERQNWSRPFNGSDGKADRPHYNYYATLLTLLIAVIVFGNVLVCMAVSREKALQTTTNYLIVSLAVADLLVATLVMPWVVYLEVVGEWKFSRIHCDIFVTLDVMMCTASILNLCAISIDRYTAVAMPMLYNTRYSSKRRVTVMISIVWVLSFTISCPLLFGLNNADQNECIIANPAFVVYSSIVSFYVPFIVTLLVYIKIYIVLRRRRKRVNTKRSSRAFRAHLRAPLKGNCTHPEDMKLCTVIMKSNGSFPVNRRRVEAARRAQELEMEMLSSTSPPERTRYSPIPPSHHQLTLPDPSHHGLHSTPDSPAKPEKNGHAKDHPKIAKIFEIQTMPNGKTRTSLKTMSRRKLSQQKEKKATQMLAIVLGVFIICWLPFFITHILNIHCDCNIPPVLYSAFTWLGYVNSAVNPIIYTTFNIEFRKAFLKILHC

Mus musculus [16] = test: Induction of hypothermia in CD-1 mouse assessed as change in body temperature at 20 mg/kg, ip measured after 120 mins by thermometric method; assay type: functional, organism-based; summary of the method: as §1
Mus musculus [17] = test: Inhibition of 8-OH-DPAT-induced hypothermia in CD-1 mouse assessed change in body temperature at 20 mg/kg, ip measured after 15 mins by thermometric method (reference value: -1.9 +/- 0.2 deg C); assay type: functional, organism-based
Mus musculus [18] = test: Inhibition of 8-OH-DPAT-induced hypothermia in CD-1 mouse assessed change in body temperature at 20 mg/kg, ip measured after 45 mins by thermometric method (reference value: -2.6 +/- 0.2 deg C); assay type: functional, organism-based
Mus musculus [19] = test: Inhibition of 8-OH-DPAT-induced hypothermia in CD-1 mouse assessed change in body temperature at 20 mg/kg, ip measured after 30 mins by thermometric method (reference value: -2.4 +/- 0.2 deg C); assay type: functional, organism-based
Mus musculus [20] = test: Inhibition of 8-OH-DPAT-induced hypothermia in CD-1 mouse assessed change in body temperature at 20 mg/kg, ip measured after 60 mins by thermometric method (reference value: -2.4 +/- 0.3 deg C); assay type: functional, organism-based

Structure (SMILES): Cc1ccc(-c2c(=O)n(CCCCN3CCCC(c4c[nH]c5ccccc45)C3)c(=O)n3ccccc23)cc1 (configuration not stated)
- Ki [1]: 63 nM
- Ki [2]: 207 nM

Structure (SMILES): O=c1c(-c2ccc(Cl)cc2)c2ccccn2c(=O)n1CCCCN1CCCC(c2c[nH]c3ccccc23)C1 (configuration not stated)
- Ki [1]: 294 nM
- Ki [2]: 82 nM

Structure (SMILES): COc1ccc2[nH]cc(C3CCCN(CCCCn4c(=O)c(-c5ccc(C)cc5)c5ccccn5c4=O)C3)c2c1 (configuration not stated)
- Ki [1]: 333 nM
- Ki [2]: 173 nM

Structure (SMILES): COc1ccc2[nH]cc(C3CCCN(CCCCn4c(=O)c(-c5ccccc5Cl)c5ccccn5c4=O)C3)c2c1 (configuration not stated)
- Ki [1]: 176 nM
- Ki [2]: 459 nM

Structure (SMILES): COc1ccc(-c2c(=O)n(CCCCN3CCCC(c4c[nH]c5ccccc45)C3)c(=O)n3ccccc23)cc1 (configuration not stated)
- deltaT (Mus musculus [3]): 0.4 °C
- half-life at 1 µM [4]: 7.4 min
- Ki [5]: 1710 nM
- Ki [6]: 21 nM
- Ki [7]: 1920 nM
- deltaT (Mus musculus [8]): 0.3 °C
- deltaT (Mus musculus [9]): -1.4 °C
- deltaT (Mus musculus [10]): -1.6 °C
- deltaT (Mus musculus [11]): 0 °C
- Ki [1]: 42 nM
- deltaT (Mus musculus [12]): 0.5 °C
- deltaT (Mus musculus [13]): -0.7 °C
- Ki [2]: 41 nM
- deltaT (Mus musculus [14]): 0.4 °C
- deltaT (Mus musculus [15]): 0.3 °C
- Ki (D(2) dopamine receptor): 1130 nM
- deltaT (Mus musculus [16]): 0.3 °C

Structure (SMILES): O=c1c(-c2ccc(F)cc2)c2ccccn2c(=O)n1CCCCN1CCCC(c2c[nH]c3ccc(F)cc23)C1 (configuration not stated)
- Ki [1]: 147 nM
- Ki [2]: 30 nM

Structure (SMILES): O=c1c(-c2ccccc2)c2ccccn2c(=O)n1CCCCN1CCCC(c2c[nH]c3ccc(F)cc23)C1 (configuration not stated)
- Ki [1]: 209 nM
- Ki [2]: 8 nM

Structure (SMILES): COc1ccccc1-c1c(=O)n(CCCCN2CCCC(c3c[nH]c4ccc(F)cc34)C2)c(=O)n2ccccc12 (configuration not stated)
- Ki [1]: 80 nM
- Ki [2]: 118 nM

Structure (SMILES): COc1ccc2[nH]cc(C3CCCN(CCCCn4c(=O)c(-c5ccccc5F)c5ccccn5c4=O)C3)c2c1 (configuration not stated)
- Ki [1]: 130 nM
- Ki [2]: 1670 nM

Structure (SMILES): O=c1c(-c2ccccc2F)c2ccccn2c(=O)n1CCCCN1CCCC(c2c[nH]c3ccccc23)C1 (configuration not stated)
- Ki [1]: 53 nM
- Ki [2]: 240 nM

Structure (SMILES): O=c1c(-c2ccc(F)cc2)c2ccccn2c(=O)n1CCCCN1CCCC(c2c[nH]c3ccccc23)C1 (configuration not stated)
- deltaT (Mus musculus [3]): 0.3 °C
- half-life at 1 µM [4]: 5.53 min
- Ki [5]: 697 nM
- deltaT (Mus musculus [17]): -1.2 °C
- Ki [6]: 435 nM
- Ki [7]: 1440 nM
- deltaT (Mus musculus [8]): 0.4 °C
- deltaT (Mus musculus [18]): -1.3 °C
- deltaT (Mus musculus [10]): -0.2 °C
- deltaT (Mus musculus [11]): 0.2 °C
- deltaT (Mus musculus [19]): -1.2 °C
- Ki [1]: 46 nM
- deltaT (Mus musculus [12]): 0.2 °C
- Ki [2]: 46 nM
- deltaT (Mus musculus [20]): -1.3 °C
- deltaT (Mus musculus [14]): 0.4 °C
- deltaT (Mus musculus [15]): 0.5 °C
- Ki (D(2) dopamine receptor): 963 nM
- deltaT (Mus musculus [16]): 0.1 °C

Structure (SMILES): COc1ccc2[nH]cc(C3CCCN(CCCCn4c(=O)c(-c5ccc(F)cc5)c5ccccn5c4=O)C3)c2c1 (configuration not stated)
- Ki [1]: 281 nM
- Ki [2]: 192 nM

Structure (SMILES): Cc1ccc(-c2c(=O)n(CCCCN3CCCC(c4c[nH]c5ccc(F)cc45)C3)c(=O)n3ccccc23)cc1 (configuration not stated)
- Ki [1]: 136 nM
- Ki [2]: 135 nM

Structure (SMILES): COc1ccc(-c2c(=O)n(CCCCN3CCCC(c4c[nH]c5ccc(F)cc45)C3)c(=O)n3ccccc23)cc1 (configuration not stated)
- Ki [1]: 140 nM
- Ki [2]: 27 nM

Structure (SMILES): COc1ccc2[nH]cc(C3CCCN(CCCCn4c(=O)c(-c5ccc(Cl)cc5)c5ccccn5c4=O)C3)c2c1 (configuration not stated)
- Ki [1]: 257 nM
- Ki [2]: 490 nM

Structure (SMILES): Cc1ccccc1-c1c(=O)n(CCCCN2CCCC(c3c[nH]c4ccccc34)C2)c(=O)n2ccccc12 (configuration not stated)
- Ki [1]: 102 nM
- Ki [2]: 76 nM

Structure (SMILES): O=c1c(-c2ccc(Cl)cc2)c2ccccn2c(=O)n1CCCCN1CCCC(c2c[nH]c3ccc(F)cc23)C1 (configuration not stated)
- Ki [1]: 155 nM
- Ki [2]: 86 nM

Structure (SMILES): COc1ccc2[nH]cc(C3CCCN(CCCCn4c(=O)c(-c5ccccc5)c5ccccn5c4=O)C3)c2c1 (configuration not stated)
- Ki [1]: 261 nM
- Ki [2]: 248 nM

Structure (SMILES): Cc1ccccc1-c1c(=O)n(CCCCN2CCCC(c3c[nH]c4ccc(F)cc34)C2)c(=O)n2ccccc12 (configuration not stated)
- Ki [1]: 376 nM
- Ki [2]: 338 nM

Structure (SMILES): O=c1c(-c2ccccc2F)c2ccccn2c(=O)n1CCCCN1CCCC(c2c[nH]c3ccc(F)cc23)C1 (configuration not stated)
- Ki [1]: 218 nM
- Ki [2]: 115 nM

Structure (SMILES): O=c1c(-c2ccccc2Cl)c2ccccn2c(=O)n1CCCCN1CCCC(c2c[nH]c3ccc(F)cc23)C1 (configuration not stated)
- Ki [1]: 378 nM
- Ki [2]: 255 nM

Structure (SMILES): COc1ccc2[nH]cc(C3CCCN(CCCCn4c(=O)c(-c5ccccc5OC)c5ccccn5c4=O)C3)c2c1 (configuration not stated)
- Ki [1]: 69 nM
- Ki [2]: 386 nM

Structure (SMILES): COc1ccc2[nH]cc(C3CCCN(CCCCn4c(=O)c(-c5ccccc5C)c5ccccn5c4=O)C3)c2c1 (configuration not stated)
- Ki [1]: 476 nM
- Ki [2]: 87 nM

Structure (SMILES): O=c1c(-c2ccccc2Cl)c2ccccn2c(=O)n1CCCCN1CCCC(c2c[nH]c3ccccc23)C1 (configuration not stated)
- Ki [1]: 50 nM
- Ki [2]: 103 nM

Structure (SMILES): COc1ccccc1-c1c(=O)n(CCCCN2CCCC(c3c[nH]c4ccccc34)C2)c(=O)n2ccccc12 (configuration not stated)
- Ki [1]: 132 nM
- Ki [2]: 411 nM
